Measurements from different studies.
Lines come from different studies, so protocols differ.
Target: Serine/threonine-protein kinase WNK4 (WNK4, Homo sapiens, UniProt Q96J92)

F[C@@H]1CCN(c2nccc(-c3cnn4ncccc34)n2)C1 — remaining binding (binding; 1 µM): 91%
FC(F)(F)Oc1cccc(-c2cnc3ccc(-c4ccncc4)nn23)c1 — remaining binding (binding; competition with immobilised ligand; 5 µM): 100%
O=C(c1ccc(Nc2ncc(Cl)c(-c3cc4ccccc4s3)n2)cc1)N1CCC(N2CCCC2)CC1 — remaining binding (binding; competition with immobilised ligand; 1 µM): 86%
O=C(Nc1cccnn1)N1CC(C/C=C/c2cncc(Oc3ccc(C(F)(F)F)cn3)n2)C1 — remaining binding (cell-free assay; competition with immobilised ligand; 1 µM): 0%
CN(c1nccc(-c2cnn3ncccc23)n1)C1CC1 — remaining binding (binding; 1 µM): 100%
O=C(Nc1c[nH]nc1C(=O)NC1CCNCC1)c1cc(F)cc(F)c1 — remaining binding (binding; competition with immobilised ligand; 1 µM): 100%
O=C(NCCCN1CCOCC1)c1ccc(Nc2nccc(-c3cc4ccccc4s3)n2)cc1 — remaining binding (binding; competition with immobilised ligand; 1 µM): 71%
O=C(Nc1ccc(Oc2ccc(F)cc2)cc1)N1CCc2ncccc2[C@H]1c1ccc(F)cc1 — remaining binding (cell-free assay; competition with immobilised ligand; 1 µM): 85%
COc1cnc(Nc2cccc(S(N)(=O)=O)c2)nc1N1CCN(c2ccccc2)C(=O)C1 — remaining binding (binding; competition with immobilised ligand; 1 µM): 89%
Cc1cnc(Nc2ccc(C(=O)N3CCC(N4CCCC4)CC3)cc2)nc1-c1cc2ccccc2s1 — remaining binding (binding; competition with immobilised ligand; 1 µM): 73%
CN(C)c1ncc(F)c(-c2cnn3ncccc23)n1 — remaining binding (binding; 1 µM): 91%
CC(=O)N1CCC(c2ccc(C(=O)NC(=N)N)cc2C(F)(F)F)CC1 — remaining binding (cell-free assay; competition with immobilised ligand; 1 µM): 100%
CN(C)c1nccc(-c2cnn3ncccc23)n1 — remaining binding (binding; 1 µM): 59%
COc1cnc(Nc2cccc(S(N)(=O)=O)c2)nc1N1CCN(c2ccccc2)CC1 — remaining binding (binding; competition with immobilised ligand; 1 µM): 82%
Cc1nc(N2CC[C@@H](O)C2)ncc1-c1cc(C(F)(F)F)cc2[nH]ncc12 — remaining binding (binding; competition with immobilised ligand; 1 µM): 95%
COc1ncc2cc3ccccc3nc2c1C#N — remaining binding (cell-free assay; competition with immobilised ligand; 5 µM): 80%
COc1cccc(CNC(=O)c2nc3scc(COCc4ccc(C(=O)O)cc4)c3c(=O)[nH]2)c1 — remaining binding (cell-free assay; competition with immobilised ligand; 1 µM): 100%
C[C@@H]1CCN(c2nccc(-c3cnn4ncccc34)n2)C1 — remaining binding (binding; 1 µM): 100%
CCCCN(CCCC)C(=O)CN1C[C@H](c2cc(OC)c3c(c2)OCO3)[C@@H](C(=O)O)[C@@H]1CC(C)(C)CCC — remaining binding (cell-free assay; competition with immobilised ligand; 1 µM): 97.9%
N[C@@H]1CCN(c2nccc(-c3cnn4ncccc34)n2)C1 — remaining binding (binding; 1 µM): 100%
